Test results published in ChEMBL document CHEMBL3085677, “Novel coumarin-3-carboxamides bearing N-benzylpiperidine moiety as potent acetylcholinesterase inhibitors” (Eur J Med Chem, 2013).
Activity calls are given as the source filed them. The calls are words filed in the database; no cut-off is given here.

What was measured:
[1] = Selectivity index, ratio of IC50 for equine serum BChE to IC50 for electric eel AChE
Summary of the method: (§1)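 Ellman-type assay at 25 °C with eel AChE (Type V-S) or equine serum BuChE, added as a 2.5 unit/mL enzyme solution. Medium was 0.1 M phosphate buffer pH 8.0 with DTNB added from a 0.01 M solution. Inhibitor was preincubated 15 min before acetylthiocholine or butyrylthiocholine iodide. ΔA412 was read over 6 min, corrected against a non-enzymatic blank. Five concentrations in triplicate gave 20–80% inhibition. IC50 came graphically from log-concentration curves, mean of three experiments; SI = IC50 BuChE/IC50 AChE.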

Cholinesterase = Cholinesterase (Equus caballus, UniProt P81908); assay: Inhibition of equine serum BChE using butyrylthiocholine iodide as substrate preincubated for 15 mins prior to substrate addition by Ellman's method; summary of the method: as §1
Acetylcholinesterase = Acetylcholinesterase (Electrophorus electricus, UniProt O42275); assay: Inhibition of electric eel AChE using acetylcholine as substrate preincubated for 15 mins prior to substrate addition by Ellman's method
[2] = biological target: Acetylcholinesterase (Electrophorus electricus) (UniProt O42275); assay: Mixed-type inhibition of electric eel AChE using acetylcholine as substrate by Lineweaver-Burk plot method
Summary of the method: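 Kinetics used eel AChE with inhibitor fixed at 0.357, 3.57 or 11.9 nM. Initial velocities were measured across several acetylthiocholine concentrations. Reciprocal velocity (1/v) was plotted against 1/[ATCh] (double-reciprocal plot).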

[3] = biological target: Acetylcholinesterase (Electrophorus electricus) (UniProt O42275); assay: Ratio of donepezil IC50 to compound IC50 for electric eel AChE using acetylcholine as substrate preincubated for 15 mins prior to substrate addition by Ellman's method
[4] = Cytotoxicity against rat PC12 cells at 1 to 100 uM after 24 hrs by MTT assay; type: cell-based; conditions: pc-12, 24 h
PC-12 = assay: Protection against H2O2-induced cell death in rat PC12 cells pretreated at 1 to 100 uM for 3 hrs before H2O2 challenge using DAPI staining method; type: functional, cell-based
Summary of the method: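 Rat PC12 cells grown in RPMI 1640 with 10% FCS and penicillin/streptomycin, plated at 10^4 cells/well. Held 2 days serum-free, then given NGF 50 ng/ml for 5 days until neurites formed. Pretreated 3 h at three compound levels before H2O2 challenge. Apoptosis judged by DAPI added to live cells for 20 min. Viability read by MTT after 24 h.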

Cholinesterase, sequence (P81908 whole entry): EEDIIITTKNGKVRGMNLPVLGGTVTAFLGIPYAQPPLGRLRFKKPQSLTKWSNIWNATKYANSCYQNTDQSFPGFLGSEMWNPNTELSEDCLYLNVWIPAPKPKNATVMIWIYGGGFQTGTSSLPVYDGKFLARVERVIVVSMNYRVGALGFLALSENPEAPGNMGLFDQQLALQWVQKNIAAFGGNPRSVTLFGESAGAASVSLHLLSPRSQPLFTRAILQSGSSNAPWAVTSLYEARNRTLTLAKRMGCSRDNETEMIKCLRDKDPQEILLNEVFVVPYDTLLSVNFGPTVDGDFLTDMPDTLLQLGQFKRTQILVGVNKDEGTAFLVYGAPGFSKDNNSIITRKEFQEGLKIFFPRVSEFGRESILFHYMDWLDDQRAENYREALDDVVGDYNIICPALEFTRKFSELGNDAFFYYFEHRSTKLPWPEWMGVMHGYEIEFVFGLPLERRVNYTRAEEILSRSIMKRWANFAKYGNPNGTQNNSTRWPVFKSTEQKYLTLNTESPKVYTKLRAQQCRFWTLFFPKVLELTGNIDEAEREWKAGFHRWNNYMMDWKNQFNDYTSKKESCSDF
Acetylcholinesterase, sequence (O42275 whole entry): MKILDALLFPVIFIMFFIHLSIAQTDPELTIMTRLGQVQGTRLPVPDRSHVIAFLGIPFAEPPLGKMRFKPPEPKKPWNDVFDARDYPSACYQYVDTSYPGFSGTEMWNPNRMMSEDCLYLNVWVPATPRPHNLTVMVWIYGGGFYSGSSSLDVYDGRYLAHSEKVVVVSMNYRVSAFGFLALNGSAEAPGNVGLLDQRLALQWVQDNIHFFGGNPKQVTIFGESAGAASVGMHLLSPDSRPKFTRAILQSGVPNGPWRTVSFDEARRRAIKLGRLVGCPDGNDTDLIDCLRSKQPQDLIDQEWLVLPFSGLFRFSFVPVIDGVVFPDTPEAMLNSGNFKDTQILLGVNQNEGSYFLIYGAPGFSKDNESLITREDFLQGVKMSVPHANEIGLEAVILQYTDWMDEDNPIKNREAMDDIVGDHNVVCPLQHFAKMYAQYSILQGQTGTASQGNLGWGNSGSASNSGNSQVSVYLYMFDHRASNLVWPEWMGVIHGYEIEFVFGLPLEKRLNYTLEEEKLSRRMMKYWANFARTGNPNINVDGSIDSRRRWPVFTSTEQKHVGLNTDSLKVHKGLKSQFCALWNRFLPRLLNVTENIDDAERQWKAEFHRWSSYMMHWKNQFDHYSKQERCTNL
Acetylcholinesterase (Electrophorus electricus), sequence (O42275 24-633 limits assumed): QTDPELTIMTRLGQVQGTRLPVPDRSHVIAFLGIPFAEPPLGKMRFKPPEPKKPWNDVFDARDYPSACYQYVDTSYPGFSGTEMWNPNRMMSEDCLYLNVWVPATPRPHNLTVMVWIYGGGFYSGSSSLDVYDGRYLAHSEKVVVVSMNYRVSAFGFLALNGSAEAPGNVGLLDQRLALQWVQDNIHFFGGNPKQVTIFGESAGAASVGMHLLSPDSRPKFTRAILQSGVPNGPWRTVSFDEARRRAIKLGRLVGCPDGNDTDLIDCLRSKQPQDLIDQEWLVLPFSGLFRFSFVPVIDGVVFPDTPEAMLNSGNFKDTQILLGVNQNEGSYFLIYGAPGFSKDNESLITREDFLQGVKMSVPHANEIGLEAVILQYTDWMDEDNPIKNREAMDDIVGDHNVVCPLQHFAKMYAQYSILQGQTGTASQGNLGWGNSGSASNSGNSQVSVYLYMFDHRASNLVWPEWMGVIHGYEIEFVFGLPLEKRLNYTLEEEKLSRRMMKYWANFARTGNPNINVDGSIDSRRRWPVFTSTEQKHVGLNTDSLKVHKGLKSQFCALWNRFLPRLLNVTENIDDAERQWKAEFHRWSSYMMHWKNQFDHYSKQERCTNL

| Structure (SMILES) | Ratio IC50 [1] | IC50 (Cholinesterase) | IC50 (Acetylcholinesterase) | inhibition [2] | Ratio IC50 [3] | Activity [4] | Activity (PC-12) |
| --- | --- | --- | --- | --- | --- | --- | --- |
| O=C(NCCC1CCN(Cc2ccccc2)CC1)c1cc2ccc(O)cc2oc1=O | 321 | 46000 nM | 143 nM | – | – | – | – |
| O=C(NCCC1CCN(Cc2ccccc2)CC1)c1cc2cc([N+](=O)[O-])ccc2oc1=O | 26300 | 7900 nM | 0.3 nM | Active | 46 | Non-toxic | Active |
| COc1ccc2cc(C(=O)NCCC3CCN(Cc4ccccc4)CC3)c(=O)oc2c1 | 71 | 357 nM | 5 nM | – | – | Non-toxic | Active |
| O=C(NCCC1CCN(Cc2ccccc2)CC1)c1cc2cc(Br)ccc2oc1=O | 210 | 420 nM | 2 nM | – | – | Non-toxic | Active |
| O=C(NC1CCN(Cc2ccccc2)CC1)c1cc2cc([N+](=O)[O-])ccc2oc1=O | 51 | 22000 nM | 430 nM | – | – | – | – |
| O=C(NCCC1CCN(Cc2ccccc2)CC1)c1cc2ccccc2oc1=O | 14 | 371 nM | 26 nM | – | – | – | – |
| COc1cccc2cc(C(=O)NCCC3CCN(Cc4ccccc4)CC3)c(=O)oc12 | 9000 | 18000 nM | 2 nM | – | – | – | – |
| COc1cccc2cc(C(=O)NC3CCN(Cc4ccccc4)CC3)c(=O)oc12 | 32 | 20000 nM | 633 nM | – | – | – | – |
| O=C(NC1CCN(Cc2ccccc2)CC1)c1cc2cc(Br)ccc2oc1=O | 1400 | 42000 nM | 30 nM | – | – | – | – |
| COc1ccc2cc(C(=O)NC3CCN(Cc4ccccc4)CC3)c(=O)oc2c1 | 147 | 27000 nM | 183 nM | – | – | – | – |
| O=C(NC1CCN(Cc2ccccc2)CC1)c1cc2ccccc2oc1=O | 14 | 17000 nM | 1200 nM | – | – | – | – |
| O=C(NCCC1CCN(Cc2ccccc2)CC1)c1cc2cc(O)ccc2oc1=O | 222 | 15600 nM | 70 nM | – | – | – | – |
| O=C(NC1CCN(Cc2ccccc2)CC1)c1cc2ccc(O)cc2oc1=O | 32 | 55000 nM | 1700 nM | – | – | – | – |
